Data published in article PMC5598522 (Toxicology Reports, 2014).

Columns and labels:
[1] = Quantitative whole body autoradiography; assay type: in vivo, rat; conditions: [3H] Ticagrelor 3 mg/kg
[2] = Plasma exposure in ovariectomized rat study; assay type: in vivo; conditions: Ticagrelor 180 mg/kg/day, Day 1, 5 h post dose
Procedure, shortened: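 Female Han Wistar rats (350–375 g) ovariectomized and fitted with jugular and femoral vein catheters, then housed tethered at 23 ± 1 °C. Dosed orally at 180 mg/kg/day in 1% sodium carboxymethylcellulose/0.1% polysorbate 80, n = 10 per group. On Day 1, 0.5 mL blood taken 5 h post-dose into lithium heparin; exposure measured by protein precipitation and LC-MS/MS.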

[3] = pregnant female rat (Day 18 of gestation), 5 min
[4] = pregnant female rat (Day 18 of gestation), 0.5 h
[5] = pregnant female rat (Day 18 of gestation), 2 h
[6] = pregnant female rat (Day 18 of gestation), 4 h

CCCSc1nc(N[C@@H]2C[C@H]2c2ccc(F)c(F)c2)c2nnn([C@@H]3C[C@H](OCCO)[C@@H](O)[C@H]3O)c2n1 [Ticagrelor]
Heart radioactivity ([1]; male rat, 2 h): 1.73 μg equivalent/g
Heart radioactivity, fold of blood value ([1]; male rat, 2 h): 3.74 fold of blood value
Kidney radioactivity ([1]; male rat, 2 h): 2.22 μg equivalent/g
Kidney radioactivity, fold of blood value ([1]; male rat, 2 h): 4.79 fold of blood value
Liver radioactivity ([1]; male rat, 2 h): 3.20 μg equivalent/g
Liver radioactivity, fold of blood value ([1]; male rat, 2 h): 6.97 fold of blood value
Lung radioactivity ([1]; male rat, 2 h): 2.09 μg equivalent/g
Lung radioactivity, fold of blood value ([1]; male rat, 2 h): 4.51 fold of blood value
Pancreas radioactivity ([1]; male rat, 2 h): 2.78 μg equivalent/g
Pancreas radioactivity, fold of blood value ([1]; male rat, 2 h): 6.00 fold of blood value
Pituitary gland radioactivity ([1]; male rat, 2 h): 1.84 μg equivalent/g
Pituitary gland radioactivity, fold of blood value ([1]; male rat, 2 h): 3.97 fold of blood value
Salivary gland radioactivity ([1]; male rat, 2 h): 2.14 μg equivalent/g
Salivary gland radioactivity, fold of blood value ([1]; male rat, 2 h): 4.62 fold of blood value
Skeletal muscle radioactivity ([1]; male rat, 2 h): 1.48 μg equivalent/g
Skeletal muscle radioactivity, fold of blood value ([1]; male rat, 2 h): 3.20 fold of blood value
Spinal cord radioactivity ([1]; male rat, 2 h): 0.02 μg equivalent/g
Spinal cord radioactivity, fold of blood value ([1]; male rat, 2 h): 0.04 fold of blood value
Spleen radioactivity ([1]; male rat, 2 h): 1.51 μg equivalent/g
Spleen radioactivity, fold of blood value ([1]; male rat, 2 h): 3.29 fold of blood value
Stomach wall radioactivity ([1]; male rat, 2 h): 2.31 μg equivalent/g
Stomach wall radioactivity, fold of blood value ([1]; male rat, 2 h): 4.99 fold of blood value
Thymus radioactivity ([1]; male rat, 2 h): 1.37 μg equivalent/g
Thymus radioactivity, fold of blood value ([1]; male rat, 2 h): 2.96 fold of blood value
Thyroid gland radioactivity ([1]; male rat, 2 h): 2.60 μg equivalent/g
Thyroid gland radioactivity, fold of blood value ([1]; male rat, 2 h): 5.62 fold of blood value
Adrenal gland radioactivity ([1]; male rat, 4 h): 0.81 μg equivalent/g
Adrenal gland radioactivity, fold of blood value ([1]; male rat, 4 h): 2.24 fold of blood value
Blood (LSC) radioactivity ([1]; male rat, 4 h): 0.361 μg equivalent/g
Brain radioactivity ([1]; male rat, 4 h): 0.02 μg equivalent/g
Brain radioactivity, fold of blood value ([1]; male rat, 4 h): 0.06 fold of blood value
Brown fat radioactivity ([1]; male rat, 4 h): 0.52 μg equivalent/g
Brown fat radioactivity, fold of blood value ([1]; male rat, 4 h): 1.44 fold of blood value
Eye radioactivity ([1]; male rat, 4 h): 0.14 μg equivalent/g
Eye radioactivity, fold of blood value ([1]; male rat, 4 h): 0.39 fold of blood value
Kidney radioactivity ([1]; male rat, 4 h): 1.74 μg equivalent/g
Kidney radioactivity, fold of blood value ([1]; male rat, 4 h): 4.87 fold of blood value
Liver radioactivity ([1]; male rat, 4 h): 2.42 μg equivalent/g
Liver radioactivity, fold of blood value ([1]; male rat, 4 h): 6.70 fold of blood value
Lung radioactivity ([1]; male rat, 4 h): 1.55 μg equivalent/g
Lung radioactivity, fold of blood value ([1]; male rat, 4 h): 4.29 fold of blood value
Pancreas radioactivity ([1]; male rat, 4 h): 2.08 μg equivalent/g
Pancreas radioactivity, fold of blood value ([1]; male rat, 4 h): 5.76 fold of blood value
Pituitary gland radioactivity ([1]; male rat, 4 h): 1.65 μg equivalent/g
Pituitary gland radioactivity, fold of blood value ([1]; male rat, 4 h): 4.57 fold of blood value
Salivary gland radioactivity ([1]; male rat, 4 h): 1.59 μg equivalent/g
Salivary gland radioactivity, fold of blood value ([1]; male rat, 4 h): 4.40 fold of blood value
Skeletal muscle radioactivity ([1]; male rat, 4 h): 1.16 μg equivalent/g
Skeletal muscle radioactivity, fold of blood value ([1]; male rat, 4 h): 3.21 fold of blood value
Spinal cord radioactivity ([1]; male rat, 4 h): 0.02 μg equivalent/g
Spinal cord radioactivity, fold of blood value ([1]; male rat, 4 h): 0.06 fold of blood value
Spleen radioactivity ([1]; male rat, 4 h): 0.82 μg equivalent/g
Spleen radioactivity, fold of blood value ([1]; male rat, 4 h): 2.27 fold of blood value
Stomach wall radioactivity ([1]; male rat, 4 h): 1.32 μg equivalent/g
Stomach wall radioactivity, fold of blood value ([1]; male rat, 4 h): 3.66 fold of blood value
Thymus radioactivity ([1]; male rat, 4 h): 1.33 μg equivalent/g
Thymus radioactivity, fold of blood value ([1]; male rat, 4 h): 3.68 fold of blood value
Thyroid gland radioactivity ([1]; male rat, 4 h): 1.19 μg equivalent/g
Thyroid gland radioactivity, fold of blood value ([1]; male rat, 4 h): 3.30 fold of blood value
Blood (LSC) radioactivity [1, 3]: 2.474 μg equivalent/g
Fetus radioactivity [1, 3]: 0.03 μg equivalent/g
Fetus radioactivity, fold of blood value [1, 3]: 0.01 fold of blood value
Placenta radioactivity [1, 3]: 6.42 μg equivalent/g
Placenta radioactivity, fold of blood value [1, 3]: 2.59 fold of blood value
Blood (LSC) radioactivity [1, 4]: 0.864 μg equivalent/g
Fetus radioactivity [1, 4]: 0.06 μg equivalent/g
Fetus radioactivity, fold of blood value [1, 4]: 0.07 fold of blood value
Placenta radioactivity [1, 4]: 2.86 μg equivalent/g
Placenta radioactivity, fold of blood value [1, 4]: 3.31 fold of blood value
Blood (LSC) radioactivity [1, 5]: 0.282 μg equivalent/g
Fetus radioactivity [1, 5]: 0.07 μg equivalent/g
Fetus radioactivity, fold of blood value [1, 5]: 0.25 fold of blood value
Placenta radioactivity [1, 5]: 1.02 μg equivalent/g
Placenta radioactivity, fold of blood value [1, 5]: 3.62 fold of blood value
Blood (LSC) radioactivity [1, 6]: 0.24 μg equivalent/g
Fetus radioactivity [1, 6]: 0.03 μg equivalent/g
Fetus radioactivity, fold of blood value [1, 6]: 0.13 fold of blood value
Placenta radioactivity [1, 6]: 0.39 μg equivalent/g
Placenta radioactivity, fold of blood value [1, 6]: 1.63 fold of blood value
Brain and spinal tissue penetration (QWBA conclusion) ([1]; rats): effectively excluded from the brain and spinal tissues by the blood brain barrier
Radioactivity levels in brain, spinal cord and fetus ([1]; rats): < 0.25 fold of blood levels
Plasma exposure (mean ± SD) [2]: 33.2 ± 10.6 µM
